Here are results for three molecules from ChEMBL document CHEMBL1671697, “Lipophilic bisphosphonates are potent inhibitors of Plasmodium liver-stage growth” (Antimicrob Agents Chemother, 2010).

The test system of data set [1] is Plasmodium berghei. Put plainly: Antimalarial activity against Plasmodium berghei NK65 infected in human HepG2 cells after 48 hrs by RT-PCR. It is filed as functional, organism-based. As to conditions: NK65, HepG2, 48 h. Summed up:
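P. berghei NK65 sporozoites (10,000 per well) added to human HepG2 monolayers seeded the day before, in DMEM with 10% FBS, with compound diluted in PBS; 37°C, 5% CO2, 48 h. Medium and compound were renewed at 24 h. Parasite 18S rRNA copies were quantified by real-time PCR against a plasmid standard and expressed relative to untreated control. IC50 was obtained by nonlinear regression.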

Data set [2] concerns Plasmodium berghei. Put plainly: Antiplasmodial activity against Plasmodium berghei NK65 infected in 12 wk old C57BL/6 mouse assessed as prepatent period at 2 mg/kg, ip administered once daily via a regimen of day 2, 1 pre-infection, on the day of infection followed by day 1 and 2 postinfection for 5 days by microscopic analysis. Format: functional. To be noted: route intraperitoneal.

Data set [3] is described as follows: Inhibition of Plasmodium vivax GGPPS.
In data set [4] the test system is Plasmodium berghei. Put plainly: Antiplasmodial activity against 3000 Plasmodium berghei NK65 liver stage sporozoites infected in 12 wk old C57BL/6 mouse assessed as delay in prepatent period at 2 mg/kg, ip administered once daily via a regimen of day 2, 1 pre-infection, on the day of infection followed by day 1 and 2 postinfection for 5 days by microscopic analysis. It is filed as functional. As to conditions: route intraperitoneal. Summed up:
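Mice were given compound i.p. once daily from 2 days before to 2 days after sporozoite challenge (5 doses). Challenge was 3,000 infectious P. berghei sporozoites. Parasitemia was followed by blood smear until 3–5%, then mice were sacrificed. Complete protection means no blood-stage parasites in smears; observation lasted 28 days.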

Data set [5] in a line: Partition coefficient, log P of the compound. It is filed as physicochemical. To be noted: octanol/water; read-out: logP.
For data set [6], the system named is Plasmodium falciparum. Put plainly: Antiplasmodial activity against chloroquine-sensitive Plasmodium falciparum 3D7 assessed as suppression of parasitemia by microscopic analysis.
Data set [7] is described as follows: Inhibition of Plasmodium vivax FPPS.
Data set [8] can be described thus: Cytotoxicity against human HepG2 cells after 22 hrs. Format: cell-based. To be noted: read-out: TC50. Summed up: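 HepG2 cells were seeded at 70% confluence the day before treatment, then exposed to a range of inhibitor concentrations for 22 h at 37°C, 5% CO2. CellTiter One reagent was then added for 2 h more, and OD495 was read. IC50 (TC50) was fit by nonlinear regression of percent viable cells against concentration.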

Data set [9] deals with Plasmodium falciparum. Briefly: Antiplasmodial activity against chloroquine-resistant Plasmodium falciparum W2mef assessed as suppression of parasitemia by microscopic analysis.

For the molecule `NCCC(O)(P(=O)(O)O)P(=O)(O)O` [PAMIDRONIC ACID], in the data set on Plasmodium berghei [1], the concentration for half-maximal inhibition (IC50) (commonly the concentration that inhibits the measured activity by half) is > 200 µM.

As for `CCCCCCCCCCN(C)CC(P(=O)(O)O)P(=O)(O)O`, the Activity is 9 days with Plasmodium berghei [2] and 5 days in the data set with Plasmodium berghei [4]. For the same molecule, the IC50 worked out at 700 nM in data set [3]; 450 nM in the data set with Plasmodium falciparum [6]; 1500 nM in [7]; 8 µM in the data set on Plasmodium berghei [1]; 2200 nM in the data set with Plasmodium falciparum [9]. Moreover, the Ki (usually the dissociation constant of the complex between target and ligand, obtained from inhibition or displacement) worked out at 16 nM in data set [3] and 43 nM in [7]. The logP (as a rule, the decadic logarithm of the partition coefficient of the neutral form, usually between octanol and water) in data set [5] is -3.4. In data set [8], the CC50 at 22 h came to 1 mM.

With `CC[C@H](C)C(=O)O[C@H]1C[C@H](O)C=C2C=C[C@H](C)[C@H](CC[C@@H](O)C[C@@H](O)CC(=O)O)[C@H]21` [PRAVASTATIN SODIUM], in the data set on Plasmodium berghei [1], the IC50 was > 200 µM.
